According to the RNAGym collection of RNA variant scans (doi:10.1038/s41586-018-0170-7):

B1: tRNA (parent)
chain: GUUCCGUUGGCGUAAUGGUAACGCGUCUCCCUCCUAAGGAGAAGACUGCGGGUUCGAGUCCCGUACGGAACG

Variants of: B1
Test: yeast fitness, log relative to wild type (ln ratio); higher = fitter; tRNA-Arg(CCU), competitive growth, 37 C, 1 M NaCl
Procedure, shortened: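 Variants were counted by 125 bp paired-end Illumina sequencing after pools of a combinatorial tRNA-Arg(CCU) library, held on a HIS3 centromeric plasmid in BY4742 lacking the chromosomal gene, grew ~6.5 generations (~26.5 h) in SC-HIS 1M NaCl at 37 °C. Each genotype's fitness is the natural log of its generations relative to the wild type's. Generations were OD-scaled log2 output/input frequencies, inverse-variance weighted over replicates.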

Row | Variant | yeast fitness (ln)
1 | G1A U2G A69G A70G C71U | -0.438
2 | G1A U2G C27U A69G A70G C71U | -0.241
3 | G1A U2G C46U C66U A69G C71U | -0.318
4 | G1A U2C G6U C46U C66U A69G A70G C71U | -0.0644
5 | G1A U2G A43C C66A C71U | -0.228
6 | G1A U2C G6U C27U C46U C66U C71U | -0.196
7 | G1A U2C G6U C27U C66U A69G A70U | -0.245
8 | G1A U2C G6U C27U C46U A69G A70G C71U | -0.272
9 | G1A U2C G6U C46U C66A C71U | -0.0738
10 | G1A U2G C27U A43C C46U A69G A70G C71U | -0.221
11 | G1A U2G C27U C46U C66A A70G C71U | -0.203
12 | G1A U2G C27U C46U A69G A70G | -0.21
13 | G1A U2G C27U C46U A69G A70U | -0.207
14 | G1A U2G A43C C46U C66A A69G C71U | -0.335
15 | G1A U2C G6U C27U C66A A69G A70G C71U | -0.137
16 | G1A U2G C27U A43C | -0.182
17 | G1A U2G A43C C46U C66U A69G A70G C71U | -0.323
18 | G1A U2G A43C | -0.0767
19 | G1A U2C G6U C46U A69G C71U | -0.0722
20 | G1A U2G C27U C46U A70U C71U | -0.0144
21 | G1A U2G C27U A43C A70G | -0.176

Row | Variant | yeast fitness (ln)
22 | G1A U2G C27U A43C A70U | -0.154
23 | G1A U2G C66A A70G | -0.114
24 | G1A U2G C66A A70U | -0.0922
25 | G1A U2G A43C C46U A70U C71U | -0.00171
26 | G1A U2G C27U A43C C66U A70U C71U | -0.382
27 | G1A U2G C66U A69G A70G | -0.243
28 | G1A U2G C66U A69G A70U | -0.197
29 | G1A U2G C27U A43C C46U A70U | -0.229
30 | G1A U2G C27U A43C C46U A70G | -0.124
31 | G1A U2C G6U C27U C46U C66U A69G A70U C71U | -0.518
32 | G1A U2G A69G | -0.104
33 | G1A U2G C27U A43C C46U C66A A69G A70U C71U | -0.456
34 | G1A U2G C66U A70U | -0.131
35 | G1A U2G C66U A70G | -0.161
36 | G1A U2C G6U C46U C66A A70G C71U | -0.0251
37 | G1A U2G C46U C66U A69G A70U | -0.128
38 | G1A U2G C46U C66U A69G A70G | -0.172
39 | G1A U2G A70U C71U | 0.00659
40 | G1A U2C G6U C27U C66A A70G C71U | -0.0489
41 | G1A U2G A43C C46U A70G | -0.114
42 | G1A U2G A43C C46U A70U | -0.163

Row | Variant | yeast fitness (ln)
43 | G1A U2G C46U C66A A69G A70U C71U | -0.385
44 | G1A U2G C27U C66U A70U | -0.174
45 | G1A U2G C27U C66U A70G | -0.194
46 | G1A U2G A43C A70G C71U | -0.207
47 | G1A U2G A43C C66U A69G A70U C71U | -0.472
48 | G1A U2G C27U A43C C46U C66U A70G C71U | -0.318
49 | G1A U2G C27U C46U C66A A69G A70U C71U | -0.476
50 | G1A U2G A43C C66A A69G A70G C71U | -0.329
51 | G1A U2G C27U A43C C46U C66U C71U | -0.277
52 | G1A U2G C46U C66A A70G C71U | -0.198
53 | G1A U2G C27U A70G | -0.142
54 | G1A U2G C27U A70U | -0.33
55 | G1A U2C G6U C27U C46U A69G C71U | -0.166
56 | G1A U2C G6U C27U C46U A70U | -0.157
57 | G1A U2C G6U C27U C46U A70G | -0.129
58 | G1A U2G C46U | -0.0473
59 | G1A U2G A43C C66U C71U | -0.257
60 | G1A U2C G6U C46U C66A | -0.141
61 | G1A U2G A43C C66A A70U C71U | -0.396
62 | G1A U2C G6U C66U A70U C71U | -0.095
63 | G1A U2G C46U C66A A70U C71U | -0.152

Row | Variant | yeast fitness (ln)
64 | G1A U2C G6U C27U C46U C71U | -0.0687
65 | G1A U2G C46U A70G | -0.103
66 | G1A U2G C46U A70U | -0.115
67 | G1A U2G A43C C46U C66U | -0.116
68 | G1A U2G A43C C46U C66A | -0.156
69 | G1A U2C G6U C46U C66A A70U C71U | -0.0961
70 | G1A U2G C27U A43C A69G C71U | -0.37
71 | G1A U2G C27U C66U A69G A70U C71U | -0.511
72 | G1A U2C G6U C27U C46U C66U A70U | -0.128
73 | G1A U2C G6U C27U C46U C66U A70G | -0.203
74 | G1A U2C G6U C46U C71U | -0.111
75 | G1A U2G A43C C46U C66A A69G A70U | -0.252
76 | G1A U2G C27U C46U C66U A69G A70U C71U | -0.429
77 | G1A U2G A70G C71U | -0.212
78 | G1A U2G C27U A43C C46U C71U | -0.0914
79 | G1A U2G C27U C46U C66U C71U | -0.21
80 | G1A U2C G6U C27U C46U C66U A69G A70U | -0.222
81 | G1A U2G C27U C46U C66A C71U | -0.0936
82 | G1A U2G C27U C46U A69G A70U C71U | -0.18
83 | G1A U2G A43C A69G A70G C71U | -0.202
